Like-named read-outs stand apart in the source and are kept apart here.
Legend:
Experiment in all cases: spectrophotometric ring-cleavage assay, non-linear Michaelis-Menten fit
EXDO-Dbt_s207 = format: biochemical; details: read-out: Km (μM) ^b, partially purified enzyme
EXDO-D_s45 = format: biochemical, uncultured bacterium; details: read-out: Km (μM) ^b; 50 mM K/Na-phosphate pH 8.0, air-saturated; partially purified enzyme
Procedure, shortened: (§1)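 Enzyme came from E. coli EPI300-T1R fosmid clones grown at 37°C in LB with 0.01% L-arabinose and 25 μg ml−1 chloramphenicol, harvested in late exponential phase. Extracts were partially purified by anion exchange chromatography. Ring-cleavage product was followed spectrophotometrically in 50 mM air-saturated K/Na-phosphate pH 8.0 (catechol ε375, 3-methylcatechol ε388, 2,3-dihydroxybiphenyl ε434). Km was obtained from initial velocities over 1–100 μM substrate by non-linear Michaelis–Menten regression.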

EXDO-K2_s3 = format: biochemical; details: read-out: Km (μM) ^b; 50 mM K/Na-phosphate pH 8.0, air-saturated; partially purified enzyme
Procedure, shortened: as §1

EXDO-K2_s129 = format: biochemical; details: read-out: Km (μM) ^b; 50 mM K/Na-phosphate pH 8.0, air-saturated; partially purified enzyme
Procedure, shortened: as §1

EXDO-K2_s7 = format: biochemical; details: read-out: Km (μM) ^b; 50 mM K/Na-phosphate pH 8.0, air-saturated; partially purified enzyme
Procedure, shortened: as §1

EXDO-K2_s162 = format: biochemical; details: read-out: Km (μM) ^b; 50 mM K/Na-phosphate pH 8.0, air-saturated; partially purified enzyme
Procedure, shortened: as §1

EXDO-D_s4 = format: biochemical, uncultured bacterium; details: read-out: Km (μM) ^b; 50 mM K/Na-phosphate pH 8.0, air-saturated; partially purified enzyme
Procedure, shortened: as §1

EXDO-D_s151 = format: biochemical, uncultured bacterium; details: read-out: Km (μM) ^b; 50 mM K/Na-phosphate pH 8.0, air-saturated; partially purified enzyme
Procedure, shortened: as §1

[1] = 50 mM K/Na-phosphate pH 8.0, air-saturated

| Compound | Km (EXDO-Dbt_s207; [1]) | Km (EXDO-D_s45) | Km (EXDO-K2_s3) | Km (EXDO-K2_s129) | Km (EXDO-K2_s7) | Km (EXDO-K2_s162) | Km (EXDO-D_s4) | Km (EXDO-D_s151) | Km (EXDO-Dbt_s207; 50 mM acetic acid/NaOH pH 5.5, air-saturated) |
| --- | --- | --- | --- | --- | --- | --- | --- | --- | --- |
| Cc1cccc(O)c1O [3-methylcatechol] | 13.6 ± 1.9 µM | 0.27 ± 0.1 µM | 4.5 ± 0.6 µM | 9.3 ± 1.1 µM | 4.6 ± 0.4 µM | 4.3 ± 0.7 µM | 1.8 ± 0.3 µM | 3.5 ± 1.5 µM | – |
| Oc1ccc2ccccc2c1O [1,2-dihydroxynaphthalene] | – | – | – | – | – | – | – | – | 11.6 ± 1.4 µM |
| Oc1cccc(-c2ccccc2)c1O [2,3-dihydroxybiphenyl] | 4.2 ± 0.7 µM | 0.61 ± 0.08 µM | 2.1 ± 0.2 µM | 2.1 ± 0.2 µM | 0.84 ± 0.08 µM | 1 ± 0.1 µM | 3.7 ± 0.6 µM | – | – |
| Oc1ccccc1O [catechol] | 35 ± 5 µM | 0.27 ± 0.03 µM | – | – | – | – | 1.4 ± 0.2 µM | 1.1 ± 0.2 µM | – |

— article PMC2784041 (Environmental Microbiology, 2009)
